Active and inactive are the calls of the source.
Columns and labels:
HepG2 = test: Cytotoxicity against human HepG2 cells assessed as reduction in cell viability upto 10 uM after 48 hrs by MTT assay; type: toxicity, cell-based; details: hepg2, 48 h
Outline: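 HepG2 cells treated 48 h with compound at 0.1–10,000 nM; viability read by MTT versus untreated control cells. Mean ± SD of three experiments run in triplicate.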

[1] = Induction of LDLR expression in human HepG2 cells membrane in presence of 10 nM PCSK9 (reference value: 39.71 +/- 2.05%); type: functional
[2] = Induction of LDL uptake in human HepG2 cells incubated for 2 hrs in presence of 10 nM PCSK9 by fluorescent plate reader analysis (reference value: 51.69 +/- 15.30 %); type: functional
[3] = Metabolic stability in mouse liver microsomes assessed as clearance per mg protein at 5 uM preincubated for 10 mins followed by UDPGA addition and measured upto 60 mins by LC-MS/MS analysis; type: ADME, Microsome; details: time < 70 min, read-out: CLH
Outline: (§1)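 Compound at 5 μM final, in duplicate, from a 1 mM DMSO solution. Pre-incubated 10 min at 37 °C with human or mouse liver microsomes (0.5 mg/mL) in 50 mM potassium phosphate pH 7.4 with 3 mM MgCl2. The reaction was started with an NADPH-regenerating mix plus UDPGA. Samples taken at 0–60 min were quenched in ACN and analysed by LC–MS/MS. A no-cofactor control was included; 7-ethoxycoumarin and 7-hydroxycoumarin served as references.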

[4] = Metabolic stability in human liver microsomes assessed as clearance per mg protein at 5 uM preincubated for 10 mins followed by UDPGA addition and measured upto 60 mins by LC-MS/MS analysis; type: ADME, Microsome; details: time < 70 min, read-out: CLH; outline: as §1
[5] = biological target: Proprotein convertase subtilisin/kexin type 9 (Homo sapiens) (UniProt Q8NBP7); test: Inhibition of PCSK9 mediated epinephrine induced platelet aggregation in human platelet rich plasma assessed as prevention of AUC increase at 10 nM preincubated for 15 mins followed by PRP addition by light transmission aggregometry assay
Outline: (§2)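 PRP from healthy donors (n = 5), prepared by centrifuging whole blood 10 min at 100g at room temperature without brakes. Recombinant PCSK9 (5 μg/mL) preincubated with compound for 15 min at room temperature, then added to PRP for 2 min at 37 °C. Aggregation triggered by subthreshold epinephrine (0.16 μM) and followed by light transmission aggregometry. Lag time and area under the curve were scored.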

[6] = biological target: Proprotein convertase subtilisin/kexin type 9 (Homo sapiens) (UniProt Q8NBP7); test: Inhibition of PCSK9 mediated epinephrine induced platelet aggregation in human platelet rich plasma assessed as prevention of lag time reduction at 10 nM preincubated for 15 mins followed by PRP addition by light transmission aggregometry assay; outline: as §2
[7] = Induction of LDLR expression in human HepG2 cells membrane in presence of 1 nM PCSK9 (reference value: 39.71 +/- 2.05%); type: functional
[8] = Induction of LDL uptake in human HepG2 cells incubated for 2 hrs in presence of 1 nM PCSK9 by fluorescent plate reader analysis (reference value: 51.69 +/- 15.30 %); type: functional

Proprotein convertase subtilisin/kexin type 9 (Homo sapiens), sequence (Q8NBP7 31-152 limits assumed): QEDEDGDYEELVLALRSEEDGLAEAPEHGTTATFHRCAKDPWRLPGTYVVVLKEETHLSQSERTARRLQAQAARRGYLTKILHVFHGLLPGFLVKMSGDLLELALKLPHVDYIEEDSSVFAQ
Proprotein convertase subtilisin/kexin type 9 (Homo sapiens), sequence (Q8NBP7 153-692 limits assumed): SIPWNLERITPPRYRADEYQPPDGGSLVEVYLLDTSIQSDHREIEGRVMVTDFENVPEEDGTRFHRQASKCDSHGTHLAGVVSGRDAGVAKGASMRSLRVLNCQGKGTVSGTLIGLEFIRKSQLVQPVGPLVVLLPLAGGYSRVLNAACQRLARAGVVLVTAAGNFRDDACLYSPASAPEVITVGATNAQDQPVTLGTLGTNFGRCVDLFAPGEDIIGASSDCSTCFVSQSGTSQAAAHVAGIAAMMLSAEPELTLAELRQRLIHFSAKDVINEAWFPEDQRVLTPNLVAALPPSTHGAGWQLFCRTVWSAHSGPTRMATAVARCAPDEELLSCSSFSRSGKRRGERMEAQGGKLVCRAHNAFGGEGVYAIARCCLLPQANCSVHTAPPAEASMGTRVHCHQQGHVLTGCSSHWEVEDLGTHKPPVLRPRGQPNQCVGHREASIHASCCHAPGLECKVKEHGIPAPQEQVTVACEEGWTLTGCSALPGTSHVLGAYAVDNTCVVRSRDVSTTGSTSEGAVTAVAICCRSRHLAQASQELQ

Row | microsomal CLint at 5 µM [3] [µL/min/mg] | microsomal CLint at 5 µM [4] [µL/min/mg] | SMILES | Activity (HepG2) | also measured
1 |  |  | C#Cc1ncc(-c2ncc(-c3ccc4ccccc4c3)n2CCCC(C)(C)C)n1CCCCCNC | Non-Toxic | Activity [1]: 91.1%; Activity [2]: 81.87%
2 | 291 | 46.1 | CCOc1ccc2ccc(=O)oc2c1 [ETHOXYCOUMARIN] |  | 
3 |  |  | CNCCCCCn1c(-c2ncc(-c3ccc4ccccc4c3)n2CCCC(C)(C)C)cnc1I | Non-Toxic | inhibition [5]: Active; inhibition [6]: Active; Activity [7]: 101.1%; Activity [8]: 103.47%
4 | 533 | 390 | O=c1ccc2ccc(O)cc2o1 [UMBELLIFERONE] |  | 
